Assay results reported in the EternaBench riboswitch data.

System: MS2 coat protein
Experiment: apparent Kd, MS2 coat protein; higher = weaker binding; RNA-MaP array; FMN 200 µM where present
Method in brief: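 On Illumina sequencing-chip clusters, designs were transcribed by stalled E. coli RNA polymerase and titrated with SNAP-549-labelled MS2 coat protein (0.7 or 1.5 nM, doubling to 3 µM), without and then with constant ligand, in 100 mM Tris-HCl pH 7.5, 80 mM KCl, 4 mM MgCl2, BSA, DTT, yeast tRNA and Tween-20. Apparent Kd is the median of filtered per-cluster curve fits to green signal normalised to red-channel RNA signal and control-cluster median Fmax.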

[1] = designed as: OFF switch for flavin mononucleotide, no ligand
[2] = ligand present: flavin mononucleotide, designed as: OFF switch for flavin mononucleotide
[3] = designed as: ON switch for flavin mononucleotide, no ligand
[4] = ligand present: flavin mononucleotide, designed as: ON switch for flavin mononucleotide

| Sequence | apparent Kd [1] [nM] | apparent Kd [2] [nM] | apparent Kd [3] [nM] | apparent Kd [4] [nM] |
| --- | --- | --- | --- | --- |
| GUAGAGUAAGGAUAUGCUGAAUAGGAUAGAAUGGUUAGAAAGCAGAAGGUACAUGAGGAUCACCCAUGUAAUGU | 23.2 | 21.2 |  |  |
| GGAAAUCAUGUAGGAUAUGCAUGGCGAAGCUACGCAGAAGGACAUGAGGAUCACCCAUGUUAUAGCGUCCGUGAAAGGAUGCAA | 39.7 | 120 |  |  |
| GCCAUCACGUGAGGAUAUGCUCCCGUUUCGGGAGCAGAAGGCAUGUCAUCAGACAUGAGGAUCACCCAUGUAGUUAAGAUGGCA |  |  | 43.6 | 13.1 |
| AUGCUAGUGUGAGGAUAUCAACAUGAGGAUCACCCAUGUUGGAAGUACACGACAUGCGGUACAUCUGAGAAGGUACAUUAGCAU | 29.1 | 52 |  |  |
| UGGUACUCGGGAGGAUAUGGGAAGAUACAUGAGGAUCACCCAUGUUUAAGAAUGCCGAGAGGCAACUAGAAGGCCCUAGUACCU |  |  | 457 | 23.4 |
| UAUAUAUAGUAAGGAUAUGUAUUUAUUUGAUAAACAGAAGGUACUGACAUGAGGAUCACCCAUGUUUUAGUGUGGGCAUGUAGA | 81.6 | 131 |  |  |
| AAAUUUAACGAAGGAUAUACUAACAUGAGGAUCACCCAUGUGUGUUUCGUGUUACUGAAAUUCGGGUAGAAGGUCGUAUACAUA | 80.4 | 33.7 |  |  |
| GUAGCUAUCGGAGGAUAUUCAUACCGGAAACGGACAUGAGGAUCACCCAUGUGGCGAAAGCCUUGGAAGAAGGCCGAUAGCUAC |  |  | 4.08 | 3.56 |
| CAGCGAAAGCUGAAUCUGUAGAGAGAGGAUAUACGUCAUAAGAUGCAUACAUGAGGAUCACCCAUGUAGAAGGCUCUCUACAGU | 5.68 | 6.7 |  |  |
| AACUGACAUGAGGAUCACCCAUGUCAGGAUAUGACUUGAUAGAAAAUAAAAUAUCAUGUCAGAAGGGACAUGGA | 23.8 | 33.3 |  |  |
| UCCUUAAGUUAGGAUAUCGAUUGCUAUAGCAGAUGAGAAGGAGCCACAUGAGGAUCACCCAUGUCCUCACCUAU | 180 | 214 |  |  |
| AAGCGCUGUCAAGGAUAUCCGAAAAGAGAAUAAGGAGAAGGUGACAUGAGGAUCACCCAUGUGCACUGGGUGGACGCGCGCUCC | 549 | 196 |  |  |
| GCAGCACUCUUUAACAUGAGGAUCACCCAUGUCAAAAGACAUGAGGAUAUGCAUCUGAAGAAGAUGCAGAAGGCAUUGUGCUGC |  |  | 32.3 | 6.94 |
| CUCAUGUAAGGAUAUGACUACAUAAAAAAAAAAAAAUGUAGUCAGAAGGUACAUGAGGAUCACCCAUGUACAAA | 53.7 | 35 |  |  |
| AAACGCCAACAUGAGGAUCACCCAUGUUCUAGUUUAGGGUCGCAGGAUAUGACUUCGAAGCUUAGUCAGAAGGGUGAAUCCACA |  |  | 14.5 | 10.5 |
| AAGUCUGGACGAGGAUAUCAGCUGUAACUGGCGUCGACAUGAGGAUCACCCAUGUUGCUAUAGGGUGAGAAGGCGUUUGGGCAA |  |  | 47.7 | 28.8 |
| AGUAAGAUGCAGAAGGUGUCAGCGAGAGCUACGACAUGAGGAUCACCCAUGUACUAGAUAGAGUACAAGGAUAUGCAUCUUACA |  |  | 729 | 35.1 |
| CCAUUUCAGUAAGGAUAUAUAAACAUGACGAUACAUGAGGAUCACCCAUGUGUAGAAGGUACUAAUACAUAUAAUACAAUGCUC | 19.2 | 15.7 |  |  |
| GCUGGUCGAGGAUAUAUAUGACGUGCUUCGGCACGAAGAUCACAUGAGGAUCACCCAUGUAGAAGGUGACCAGC | 53.8 | 267 |  |  |
| AAAACGUCAGGAUAUCCAAUAUAUGACAUGAGGAUCACCCAUGUUUCCACUCGUACCUCCGGAGAAGGGACUUUUU | 42.6 | 39.4 |  |  |
| CAGUCUACAGGAUAUACAUGAGGAUCACCCAUGUAAAUUCACUUUCGAUAGUCUACAUGUAGAAGGGUAGACUG | 15.5 | 18.6 |  |  |
| GUAGUUAGUAAAGGAUAUUAGUGUGUGUAAUAUUGAGAAGGUUACAUGAGGAUCACCCAUGUGAUCAAUCACUGUUAAGGUUGC | 6.6 | 6.42 |  |  |
| GCAUGCAAGUAGAAGGACGGAUAUUUUGAUACCGUAGGAUAUGCAGAAUCAUAUCCACAUGAUAACAUGAGGAUCACCCAUGUA | 15 | 13.7 |  |  |
| GCACGACAUGUAGGAUAUCGAGCGCCGGGCGCUCGAGAAGGACAUGAGGAUCACCCAUGUAUUCUGAGUGACCGAGGUCUGUGC | 72.9 | 594 |  |  |
| UUACAGUGCGGGUAGGAUAUGUAGGGUGGUACAUGAGGAUCACCCAUGUAUCCACCCUUCGACCGGCAGAAGGGCCUGUCACUAC |  |  | 17.1 | 20.5 |
| AAGGACUGAAUAAUAAGUAGAAAUACAUGAGGAUCACCCAUGUAGGAUAUCGUCAGGAAUACUGACGAGAAGGACAUACAGUCC | 13.6 | 16.7 |  |  |
| GGCUAACAUGAGGAUCACCCAUGUCGCCAAAAUCGAGGAUAUGGGUGCCAGCUCGGGCAGCCAGAAGGCGACAAAA |  |  | 225 | 33.1 |
| CCUGGCUUAGGAUAUACAGGAUCCGGGAACCCGGAAGUGAAACAUGAGGAUCACCCAUGUAGAAGGAAGAAAGC | 28.8 | 16.5 |  |  |

| Sequence | apparent Kd [1] [nM] | apparent Kd [2] [nM] | apparent Kd [3] [nM] | apparent Kd [4] [nM] |
| --- | --- | --- | --- | --- |
| UAUAUAUAGUAAGGAUAUGUAUUUAUGUUAUAAACAGAAGGUACUGACAUGAGGAUCACCCAUGUUUUAGUGUGGGCAUGUAGA | 87.9 | 122 |  |  |
| UCGGCGCGAGGAUAUACGUUUGCUCUUUUUCGUUUUUGUGUACAUGAGGAUCACCCAUGUAGAAGGCGCGCCGC | 17.9 | 63.7 |  |  |
| UAAUAAAGUGUGAGGAUAUGCUGGUCCUUAGAUCAGCAGAAGGCACAUGAGGAUCACCCAUGUAAUAUAUAAAU | 40 | 281 |  |  |
| AGUUGGCGAGGAUAUACAUGAGGAUCACCCAUGUGAAUAAUAAUAGUGAGGAAGAAAAGUAGAAGGCGCUGACA | 49.7 | 237 |  |  |
| GAGCUGACAAUAAAUAACUCAAAUACAUGAGGAUCACCCAUGUAGGAUAUGCAGUGGAAUACACUGCAGAAGGACAUAGUCAGC | 13.4 | 21.8 |  |  |
| GGGUACAUCGGAGGAUAUCAUGUAAAUACAUGAGGAUCACCCAUGUCGAUGGAGACAUCGGCGAUUGAGAAGGCCGAUGUACCG |  |  | 752 | 17.6 |
| AUGGUACAUGAGGAUCACCCAUGUUAGGAUAUCGCGUGAUCUAAAACUAAGAGACACACGAGAAGGGACGACAU | 176 | 104 |  |  |
| UUAACUCAUGUAGGAUAUGCAUGGCGAAGCUACGCAGAAGGACAUGAGGAUCACCCAUGUUCUAGCUACCGAGUUCGGUGGCAA | 92 | 272 |  |  |
| GUUGUCUAUGUAGGAUAUGCGAGGCGAGCCUAAGCAGAAGGACAUGAGGAUCACCCAUGUAUUGCGGUCUGCGUUCAGAUCGCU | 38.1 | 141 |  |  |
| AGCAAGUAUACAUGAGGAUCACCCAUGUUUGAUAGGGUUUUCAGAAGGUACAAUUUGAGAUAGAGUAAGGAUAUGAAAUAUGCG |  |  | 182 | 56.3 |
| UUUUAGUGAGGAUAUGUGGCUUCGAUCGUGAGAUCGAGGCUACAGAAGGCACAUGAGGAUCACCCAUGUUCCUC | 38.3 | 597 |  |  |
| CGAUGUUAUGUCAGGAUAUGCAUUGCGAAAGCAAUGCAGAAGGGACAUGAGGAUCACCCAUGUCCUAACCAUCG | 13.2 | 20.1 |  |  |
| CAGGACAGAGGAUAUACAUAGAUACAGAUUCAUGUAGAACUACAUGAGGAUCACCCAUGUAGAAGGCUGUCCUG | 29.5 | 300 |  |  |
| CACUGCAUGUAAGGAUAUCGACUGGAUAACAGUCGAGAAGGUACAUGAGGAUCACCCAUGUAAGCAGUGAAUAAUAAUAAUAAU | 13.2 | 25.2 |  |  |
| UCGAUAAGGAGAGGAUAUGGACAUGAGGAUCACCCAUGUACAUGGGAAUAUAUUCUGAAUUUUUACUAGAAGGCUUACAUAAAU | 20.8 | 17.1 |  |  |
| AGCGCGGUCCACUUGGACGCCUACGAGGAUAUCCCGUCACAUGAGGAUCACCCAUGUAGGCGCAUGGAGAAGGCGUAGAAAUCA |  |  | 152 | 13.7 |
| AGCGAGGCAGGAUAUACAUGAGGAUCACCCAUGUGCUUGCAUGGCGUGGAAUGUCGAGGUAGAAGGGCCAUGCC | 21.3 | 26.1 |  |  |
| AUCUCGUCAGGAUAUGACUACAUAAAAAAUAAAAAAUGUAGUCAGAAGGGACAUGAGGAUCACCCAUGUACCAA | 19.1 | 18.4 |  |  |
| ACCUUACUGGUCAGGAUAUACAGUCUUUGGUGGGUGUAGAAGGGACAUGAGGAUCACCCAUGUAGGUUGCAGCA | 175 | 153 |  |  |
| AUUAUGAAUGCAGGAUAUGAUUAACAUGAGGAUCACCCAUGUGGUGUUGUGAGUAAGGAGAGUGAUCAGAAGGGCAUUUUUUUU |  |  | 593 | 585 |
| GCCAUCACAUGAGGAUAUGCUCGGGUUUCCCGAGCAGAAGGCAUGUCAUAAGACAUGAGGAUCACCCAUGUAGUUAAGAUGGCA |  |  | 399 | 14.5 |
| UUAAUUUAAUGAUAUUAUGACAUUAGAAGGCUGUACAUGUUGAUACAUGAGGAUCACCCAUGUAUAGAGGAUAUAGACAAUUUU | 33.2 | 89 |  |  |
| CUUCUGUGAGGAUAUUAGUAGUAAAUAAAUAAAAUUAUUACUGAGAAGGCACAUGAGGAUCACCCAUGUUCCUC | 35.1 | 392 |  |  |
| GACUAGGCAGGAUAUACAUGAGGAUCACCCAUGUGUCUGCGUUGGGCACGUGAACACCGUAGAAGGGCCUUGAC | 15.8 | 35 |  |  |
| GAUUUAGAGCAGGAUAUCAUAGAAUUGUAUGAAUGAGAAGGGCUCACAUGAGGAUCACCCAUGUGGUCCUAGAU | 21.7 | 132 |  |  |
| GCGGCUAGUGCAGGAUAUCGGCGCGUGUAGCGCCGAGAAGGGCACAUGAGGAUCACCCAUGUGAUCAAUCACUGCUAAGGCCGC | 4.83 | 4.91 |  |  |
| AGCUAGAGAGGAUAUACGUGGAAAAAAAAAGUCUGAUCCCUACAUGAGGAUCACCCAUGUAGAAGGCUCUGGCA | 30.9 | 15.1 |  |  |
